Experimental findings from article PMC9272570 (Journal of Drug Delivery Science and Technology, 2022) are described below.

Data set [1] in a line: Dissolution studies. Format: physicochemical. As to conditions: 50 rpm. The essentials:
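900 ml medium (0.01 M phosphate buffer), 37 ± 0.5 °C. Load: 400 mg test compound or equivalent; formulations contained avicel and aerosil. 5 ml samples withdrawn at 5, 10, 15, 30, 45 and 60 min, filtered (0.45 μm) and replaced with fresh medium. Quantified by reversed-phase C18 HPLC (0.02 M KH2PO4 pH 6.8:acetonitrile 25:75). Cumulative amount dissolved expressed as % of load. Triplicates.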

The test system of data set [2] is duodenum. The data set can be described thus: In-situ rabbit intestinal perfusion, duodenum. Format: in vivo. The essentials:
(§1)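 Rabbits were anaesthetised with IM chlorpromazine 2 mg/kg, then ketamine 45 mg/kg twice at a 15 min interval. The segment was cannulated (duodenum 15 cm, jejuno-ileum 30 cm) and rinsed with 37 °C saline. Test compound at 30 μg/ml in PBS with 10% v/v PEG 200 was perfused at 0.27 ml/min. Effluent was collected every 10 min for 2 h, weighed and assayed by HPLC-UV at 210 nm. Fa, ARL and L95% came from second-hour, water-flux-corrected Cout/Cin. Pathway was judged from PeA dependence on water flux.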

The test system of data set [3] is jejuno-ileum. In words: In-situ rabbit intestinal perfusion, jejuno-ileum. In kind it is in vivo. Summed up: as §1
The mark [4] stands for this setting: SEM in brackets, n = 3, listed as lopinavir.
Setting [5] is: from regression of absorptive clearance vs water flux.

Take `Cc1cccc(C)c1OCC(=O)N[C@@H](Cc1ccccc1)[C@@H](O)C[C@H](Cc1ccccc1)NC(=O)[C@H](C(C)C)N1CCCNC1=O` [Pure Lopinavir, Lopinavir]: in data set [1] (1% w/v Tween 80 in phosphate buffer pH 6.8, 37 °C), the “total amount liberated after 1 h” value was 41.85 % of the dose. Also, the “% DE (dissolution efficiency)” value in data set [1] (900 ml 1% w/v Tween 80 in 0.01 M phosphate buffer pH 6.8, 37 °C, 60 min, SD, n = 3) is recorded as 24.96 (1.48) %. Also, the “ARL (anatomical reserve length)” value is on record as −261.18 cm in data set [2] and −240.22 cm in data set [3]. In addition, the “%Fa/L (percentage fraction absorbed per unit length)” value in data set [2] (SEM in brackets, n = 3) is recorded as 1.61 (0.454) %cm^−1; in data set [3] (SEM in brackets, n = 3) it was 1.17 (0.27) %cm^−1. Also, the “L95% (required length for 95% absorption)” value is 276.18 (121.5) cm in data set [2] (SEM in brackets, n = 3); 276.18 cm in data set [2] (setting [4]); 339.54 (79.03) cm in data set [3] (SEM in brackets, n = 3); 339.54 cm in data set [3] (setting [4]). Besides, the “Rout/Rin (fraction remaining after absorption)” value was 0.759 (0.068) in data set [2] (SEM in brackets, n = 3) and 0.657 (0.083) in data set [3] (SEM in brackets, n = 3). Moreover, the “Absorption pathway: Paracellular” value in data set [2] (setting [5]) turned out to be 38.3%; in data set [3] (setting [5]) it was 0%. Moreover, the entries for the “Absorption pathway: Transcellular” value in data set [2] (setting [5]) and in data set [3] (setting [5]) were 61.7% and 100%, respectively.
